# An excerpt weighted towards active compounds, which were near 1.3% of everything screened.
# ANO1 activ: mouse TMEM16A channel activation, primary screen; 0.3% of 340,000 active; B-score at 10 µM; HEK293 TMEM16A/YFP-H148Q/I152L, iodide quench fluorescence; active compounds read low;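 active = fluorescence-ratio B-score plate-corrected deviation score at least 3 library SD below zero, with starting fluorescence score within 5 deviations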;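 note: channel opened by trigger with iodide after compound preincubation; score built on the fluorescence ratio of max minus min over baseline; more negative score means more quench and so TMEM16A activation or potentiation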
# Target sequence (Q8BHY3 whole entry, looked up): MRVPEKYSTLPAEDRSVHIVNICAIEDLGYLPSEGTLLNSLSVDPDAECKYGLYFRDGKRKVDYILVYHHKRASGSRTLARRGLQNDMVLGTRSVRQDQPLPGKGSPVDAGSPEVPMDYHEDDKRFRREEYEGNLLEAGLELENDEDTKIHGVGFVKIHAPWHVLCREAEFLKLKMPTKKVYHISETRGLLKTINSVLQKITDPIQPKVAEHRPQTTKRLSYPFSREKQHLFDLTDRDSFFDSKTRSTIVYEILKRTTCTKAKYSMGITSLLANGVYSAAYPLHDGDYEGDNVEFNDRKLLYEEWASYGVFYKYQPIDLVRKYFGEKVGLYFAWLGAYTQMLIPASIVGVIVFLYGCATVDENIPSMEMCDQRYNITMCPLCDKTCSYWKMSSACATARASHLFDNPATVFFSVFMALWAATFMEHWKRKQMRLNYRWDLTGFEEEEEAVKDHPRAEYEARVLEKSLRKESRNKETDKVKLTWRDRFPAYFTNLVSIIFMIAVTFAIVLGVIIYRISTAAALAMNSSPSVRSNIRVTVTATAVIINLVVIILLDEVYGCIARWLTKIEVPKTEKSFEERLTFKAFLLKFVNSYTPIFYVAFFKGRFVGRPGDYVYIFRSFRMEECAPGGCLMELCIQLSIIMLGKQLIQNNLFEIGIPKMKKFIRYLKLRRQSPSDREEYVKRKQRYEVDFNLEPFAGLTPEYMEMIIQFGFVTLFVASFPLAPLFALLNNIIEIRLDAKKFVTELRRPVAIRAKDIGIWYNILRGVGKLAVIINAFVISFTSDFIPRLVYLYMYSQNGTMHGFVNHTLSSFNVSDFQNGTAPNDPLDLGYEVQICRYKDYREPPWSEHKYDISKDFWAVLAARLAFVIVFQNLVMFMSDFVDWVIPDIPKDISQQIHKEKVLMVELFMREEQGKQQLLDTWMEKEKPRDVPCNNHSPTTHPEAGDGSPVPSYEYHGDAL
# TMEM16A inh: mouse TMEM16A channel inhibition, primary screen | Q8BHY3 | HEK293 TMEM16A/YFP iodide influx fluorescence, ionomycin | normalized B-score (activity score, 25-100; higher = stronger inhibition) at 10 µM | 1.2% of 310,000 active | AID 588511;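 active = ratio plate-corrected score three or more library SD toward inhibition, starting fluorescence score within five deviations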;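 note: score derived from kinetic fluorescence span divided by baseline fluorescence per well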
# MT1-MMP act inh: blocks activation of human MT1-MMP; 0.061% of 360,000 active; HT1080 RFP-PRO-GFP cells, GFP/RFP ratio fluorescence, overnight; percent of plate control window, DMSO zero; P50281; GFP/RFP ratio change, % at 20 µM;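 active = GFP/RFP ratio change of at least 30% with cell ATP level not reduced by more than half and red fluorescence within 50% of control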
#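 Test system: HT1080 cells expressing an RFP-PRO-GFP fluorescent reporter construct / Compound dosing: single-point 20 µM compound, 1% DMSO / Schedule: cells overnight before dosing, compound overnight, 37 °C, 5% CO2 / Evaluation: GFP/RFP fluorescence ratio / Control set: DMSO and RFP-L50D-GFP cell wells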
# DAGLB inhibitor: blocks human DAGLB lipase activity; Q8NCG7; HEK293T DAGLB membrane lysate, EnzChek fluorogenic substrate; inhibition, % at 5.17 µM; 0.059% of 340,000 active; AID 504411; in the data active = inhibition above about 34%;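 note: 0% = enzyme with vehicle and 100% = wells lacking enzyme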
# DAGLB inh conf: DAGLB (human) inhibition, confirmation screen; shares compounds with DAGLB inhibitor; HEK293T DAGLB membrane lysate, EnzChek fluorogenic substrate; inhibition, % at 5.17 µM; 73% of 190 active; AID 504445;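 active = mean inhibition over triplicate wells above a set limit taken from the primary lipase screen, cut at about 34% in these data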;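 note: 0% = DAGLB with DMSO and 100% = wells lacking DAGLB enzyme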
# Numbers without * were called inactive; i = inactive; . = not tested or not shown.
SMILES,ANO1 activ,TMEM16A inh,MT1-MMP act inh,DAGLB inhibitor,DAGLB inh conf
CCCC(=O)c1ccc(N2CCN(C(=O)c3ccc(Br)cc3)CC2)c(F)c1,i,i,6,0,.
C=CCn1c(Cc2c(C)[nH]c3ccccc23)nnc1SCC(=O)NCc1ccc(F)cc1,i,100*,-1,-2,.
Nc1ccc(C(=O)N/N=C/c2sc(N3CCOCC3)nc2-c2ccccc2)cc1,i,i,5,3,.
O=C(c1cc(O)c(O)c([N+](=O)[O-])c1)c1ccccc1F,i,i,13,38*,23
Cc1ccc(C2=C(O)C(=O)C(c3ccc(C)cc3)=C(O)C2=O)cc1,i,.,-3,60*,25
O=C(NCc1cccnc1)c1ccc(COc2ccccc2Br)cc1,i,i,-6,1,.
CCOC(=O)C1(CCCc2ccccc2)CCN(C(=O)c2n[nH]c(CC)c2C)CC1,.,.,8,0,.
O=C1S/C(=C\c2ccc(O)c([N+](=O)[O-])c2)C(=O)N1c1ccccc1Cl,i,100*,9,36*,45*
COc1cc(OC)cc(C(=O)NCc2ccc3c(c2)cc(C)n3C)c1,i,i,26,0,.
Oc1ccccc1N=Nc1nc(-c2ccccc2)c(-c2ccccc2)[nH]1,i,i,10,38*,52*
CCN(CC)CCCNC(=O)CNC(=O)c1nn(-c2ccc(OC)cc2OC)c(=O)c2ccccc12,.,.,-3,1,.
Clc1ccc(N=c2ssnc2Cl)cc1,i,100*,-1,1,.
COc1cccc(C(=O)NNc2c3ccccc3nc3ccccc23)c1,i,i,22,45*,44*
CCCCCc1ccc(OCCCC[n+]2ccc(C)cc2)c(CCCCC)c1,i,100*,-29,1,.
O=C(CSc1nc2ccccc2c(=O)[nH]1)N1CCCCCC1,i,i,-3,1,.
CCN(C(=O)Cn1ccc(C(F)(F)F)n1)c1c(N)n(Cc2ccccc2)c(=O)[nH]c1=O,i,.,-1,-5,.
Cc1ccc(NC(=O)c2ccccc2NS(=O)(=O)c2ccc(Cl)s2)cc1S(=O)(=O)N1CCOCC1,i,25*,-17,11,.
CSCCC(NC(=O)c1ccco1)C(=O)NCCc1ccc(Cl)cc1 (stereo not given),i,.,-2,0,.
CCN(Cc1ccccc1)C(c1ccccn1)c1nnnn1C(C)(C)CC (stereo not given),i,i,-10,-5,.
c1nc(SSc2ncnc3nc[nH]c23)c2[nH]cnc2n1,i,.,26,-2,.
COc1ccc(/C=C2\N=C(SC)SC2=O)cc1OC,i,i,-3,0,.
Cc1ccc(CN2CC(C(=O)N3CCN(c4ccccc4Cl)CC3)CC2=O)cc1 (stereo not given),i,.,4,5,.
CC(=O)Nc1ccc(NC(=O)COc2cc(O)c3c(c2)OC(C)(C)CC3=O)cc1,i,i,0,0,.
CN(C)c1ccc(N=Nc2ccc(S(=O)(=O)O)cc2)c2ccccc12,i,i,18,48*,52*
CCOC(=O)Nc1ccc2c(c1)N(C(=O)CCN(C)C)c1ccccc1CC2,i,i,-4,-1,.
N#C/C(=C/c1ccc(O)c(O)c1)C(=O)NCc1ccc(Cl)cc1,i,i,-7,45*,24
CCCc1ccc(C(O)c2ncc(-c3ccccc3F)[nH]2)cc1 (stereo not given),.,.,-3,.,.
CC[C@]12c3[nH]c4ccccc4c3CCN1C(=O)C(CC(=O)NCCCN(C)C)C[C@@H]2C(=O)N1CCN(C(=O)C2CC2)CC1 (stereo not given in full),.,.,2,-2,.
COc1ccc(N/C=C2\C(=O)CCc3c2oc2cc(Cl)c(O)c(Cl)c32)cc1,i,i,-12,36*,38*
CC(OC(=O)c1cccc(S(=O)(=O)Nc2cccc(C(F)(F)F)c2)c1)C(=O)Nc1ccc2c(c1)OCCO2 (stereo not given),i,100*,5,-2,.
